We go through 1 compound from ChEMBL document CHEMBL1687719, “Absence of CD4+ T lymphocytes, CD8+ T lymphocytes, or B lymphocytes has different effects on the efficacy of posaconazole and benznidazole in treatment of experimental acute Trypanosoma cruzi infection” (2009).

Each structure is given as a SMILES string. Active and inactive are the calls of the source. The rule behind the calls is not given here.

In assay [1] the test system is Trypanosoma cruzi. Description: Antitrypanosomal activity against Trypanosoma cruzi Y infected in CD8+ T-lymphocyte knockout C57BL/6 mouse assessed as occurrence of subpatent level of parasitemia at 20 mg/kg/day, po administered twice daily for 20 consecutive days measured 60 days post infection. Format: functional, organism-based. The method in brief: (§1)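 Ip infection was 5,000 Y-strain blood trypomastigotes. From 4 dpi mice got 20 mg/kg/day orally in two daily doses (2% methylcellulose/0.5% Tween 80) for 20 days. Fresh tail blood was examined microscopically, daily from 4–16 dpi and every other day to 60 dpi. Reactivation was scored as return of patent parasitemia after treatment. Parasitemia curves were compared by Mann-Whitney.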

Assay [2] deals with Trypanosoma cruzi. Description: Antitrypanosomal activity against Trypanosoma cruzi Y infected in CD8+ T-lymphocyte knockout C57BL/6 mouse assessed as occurrence of low level of circulating parasites at 20 mg/kg/day, po administered twice daily for 20 consecutive days measured 25 days post infection. The class given is functional, organism-based. The method in brief:
as §1

The test system of assay [3] is Trypanosoma cruzi. Description: Antitrypanosomal activity against Trypanosoma cruzi Y infected in CD8+ T-lymphocyte knockout C57BL/6 mouse assessed as number of mouse with reactivated parasite at 20 mg/kg/day, po administered twice daily for 20 consecutive days measured 60 days post infection. The class given is functional. The method in brief: as §1
Assay [4] relates to Trypanosoma cruzi. Kind of assay: Antitrypanosomal activity against Trypanosoma cruzi Y infected in B-lymphocyte knockout C57BL/6 mouse assessed as number of mouse with reactivation of infection at 20 mg/kg/day, […] for 20 consecutive days measured 22 days post infection. Format: functional, organism-based.
For assay [5], the system named is Trypanosoma cruzi. Description: Antitrypanosomal activity against Trypanosoma cruzi Y infected in CD4+ T-lymphocyte knockout C57BL/6 mouse assessed as reactivation of parasite in mouse at 20 mg/kg/day, po administered twice daily for 20 consecutive days measured 60 days post infection. The class given is functional, organism-based. The gist of the method:
as §1

Assay [6] relates to Trypanosoma cruzi. Description: Antitrypanosomal activity against Trypanosoma cruzi Y infected in CD4+ T-lymphocyte knockout C57BL/6 mouse assessed as reactivation of parasite in mouse at 100 mg/kg/day, po administered once daily for 20 consecutive days measured 60 days post infection. Format: functional, organism-based. The method in brief: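 Ip infection was 5,000 Y-strain blood trypomastigotes. Oral dosing at 100 mg/kg/day, once daily in gum arabic water, ran from 4 dpi for 20 days. Parasitemia was read by microscopy of fresh tail blood, daily from 4–16 dpi, then every other day to 60 dpi. Reactivation was scored as patent parasitemia returning after treatment ended.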

The test system of assay [7] is Trypanosoma cruzi. Description: Antitrypanosomal activity against Trypanosoma cruzi Y infected in C57BL/6 mouse assessed as increase in survival of mouse at 20 mg/kg/day, po administered twice daily for 20 consecutive days measured 60 days post infection. The class given is functional. Conditions: 1440 h. The gist of the method: (§2)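 Mice were infected ip with 5,000 Y-strain blood trypomastigotes. Oral treatment began at 4 dpi at 20 mg/kg/day, split into two daily doses, suspended in 2% methylcellulose with 0.5% Tween 80, for 20 days. Survival was recorded to 60 dpi, giving rate and mean survival time. Untreated and vehicle-treated infected controls were included. Chi-square/Bonferroni comparison.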

Assay [8] has as its system Trypanosoma cruzi. Description: Antitrypanosomal activity against Trypanosoma cruzi Y infected in C57BL/6 mouse assessed as mean survival time at 20 mg/kg/day, po administered twice daily for 20 consecutive days measured 60 days post infection. Format: functional. The gist of the method:
as §2

The test system of assay [9] is Trypanosoma cruzi. Description: Antitrypanosomal activity against Trypanosoma cruzi Y infected in C57BL/6 mouse assessed as cure rate in mouse at 20 mg/kg/day, po administered twice daily for 20 consecutive days measured 60 days post infection. The class given is functional. The gist of the method:
(§3)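 Wild-type or knockout mice got 5,000 Y-strain blood trypomastigotes ip. Oral dosing ran from 4 dpi for 20 days: 20 mg/kg/day in two doses, in 2% methylcellulose plus 0.5% Tween 80. Cure meant no parasitemia on fresh tail blood up to 60 dpi and a negative hemoculture: 0.5 ml orbital blood in LIT medium, 28°C, 30–60 days, checked by microscopy. Rates compared by chi-square/Bonferroni.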

In assay [10] the test system is Trypanosoma cruzi. Kind of assay: Antitrypanosomal activity against Trypanosoma cruzi Y infected in CD4+ T-lymphocyte knockout C57BL/6 mouse assessed as increase in survival of mouse at 20 mg/kg/day, po administered twice daily for 20 consecutive days measured 60 days post infection. The class given is functional. As to conditions: 1440 h. The gist of the method: as §2

For assay [11], the system named is Trypanosoma cruzi. Description: Antitrypanosomal activity against Trypanosoma cruzi Y infected in CD4+ T-lymphocyte knockout C57BL/6 mouse assessed as mean survival time at 20 mg/kg/day, po administered twice daily for 20 consecutive days measured 60 days post infection. The class given is functional. The gist of the method: as §2
In assay [12] the test system is Trypanosoma cruzi. Kind of assay: Antitrypanosomal activity against Trypanosoma cruzi Y infected in CD4+ T-lymphocyte knockout C57BL/6 mouse assessed as cure rate in mouse at 20 mg/kg/day, po administered twice daily for 20 consecutive days measured 60 days post infection. The class given is functional. The method in brief:
as §3

The test system of assay [13] is Trypanosoma cruzi. Description: Antitrypanosomal activity against Trypanosoma cruzi Y infected in CD8+ T-lymphocyte knockout C57BL/6 mouse assessed as increase in survival of mouse at 20 mg/kg/day, po administered twice daily for 20 consecutive days measured 60 days post infection. Format: functional. As to conditions: 1440 h. The method in brief: as §2
The subject of assay [14] is Trypanosoma cruzi. Kind of assay: Antitrypanosomal activity against Trypanosoma cruzi Y infected in CD8+ T-lymphocyte knockout C57BL/6 mouse assessed as mean survival time at 20 mg/kg/day, po administered twice daily for 20 consecutive days measured 60 days post infection. The class given is functional. The gist of the method: as §2
The subject of assay [15] is Trypanosoma cruzi. Kind of assay: Antitrypanosomal activity against Trypanosoma cruzi Y infected in CD8+ T-lymphocyte knockout C57BL/6 mouse assessed as cure rate in mouse at 20 mg/kg/day, po administered twice daily for 20 consecutive days measured 60 days post infection. Format: functional. The method in brief: as §3
Assay [16] has as its system Trypanosoma cruzi. Kind of assay: Antitrypanosomal activity against Trypanosoma cruzi Y infected in B-lymphocyte knockout C57BL/6 mouse assessed as increase in survival of mouse at 20 mg/kg/day, po administered twice daily for 20 consecutive days measured 60 days post infection. The class given is functional. As to conditions: 1440 h. The gist of the method:
as §2

The test system of assay [17] is Trypanosoma cruzi. Description: Antitrypanosomal activity against Trypanosoma cruzi Y infected in B-lymphocyte knockout C57BL/6 mouse assessed as mean survival time at 20 mg/kg/day, po administered twice daily for 20 consecutive days measured 60 days post infection. The class given is functional. The method in brief:
as §2

Assay [18] concerns Trypanosoma cruzi. Description: Antitrypanosomal activity against Trypanosoma cruzi Y infected in B-lymphocyte knockout C57BL/6 mouse assessed as cure rate in mouse at 20 mg/kg/day, po administered twice daily for 20 consecutive days measured 60 days post infection. Format: functional. The method in brief: as §3
Assay [19] deals with Trypanosoma cruzi. Description: Antitrypanosomal activity against Trypanosoma cruzi Y infected in CD4+ T-lymphocyte knockout C57BL/6 mouse assessed as reactivation of parasite in mouse at 20 mg/kg/day, po administered twice daily for 20 consecutive days measured 7 days post infection. The class given is functional, organism-based. The method in brief: as §1

For `CC[C@@H]([C@H](C)O)n1ncn(-c2ccc(N3CCN(c4ccc(OC[C@@H]5CO[C@@](Cn6cncn6)(c6ccc(F)cc6F)C5)cc4)CC3)cc2)c1=O` [POSACONAZOLE], the result in the assay on Trypanosoma cruzi [1], in the assay with Trypanosoma cruzi [2] and in the assay on Trypanosoma cruzi [4] was Active. In addition, the Activity in the assay with Trypanosoma cruzi [3] is given as 13%; with Trypanosoma cruzi [9], 89%; in the assay with Trypanosoma cruzi [12] it was 0%; in the assay on Trypanosoma cruzi [15] it was 31%; in the assay with Trypanosoma cruzi [18] it was 71%. Besides, the result with Trypanosoma cruzi [5], with Trypanosoma cruzi [6] and in the assay on Trypanosoma cruzi [19] was inactive. Moreover, the survival at 20 mg/kg/day amounted to 100% in the assay with Trypanosoma cruzi [7], 6% in the assay on Trypanosoma cruzi [10], 81% in the assay on Trypanosoma cruzi [13] and 100% in the assay with Trypanosoma cruzi [16]. Also, the MST is greater than 60 days with Trypanosoma cruzi [8], 50.5 days in the assay on Trypanosoma cruzi [11], 59.6 days in the assay with Trypanosoma cruzi [14] and greater than 60 days in the assay on Trypanosoma cruzi [17].
